Measurements taken from PMC8268672 (Bioorganic Chemistry, 2021).
In brackets after ≈: the same amount, converted by molar mass. Where two headings read alike, the source gives them in different places.

Key:
[1] = system: Pseudomonas aeruginosa (MCCB 0035); assay: MIC, broth microdilution; type: cell-based; details: read-out: Minimum inhibitory concentration (MIC), PA
How it was run: (§1)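 Broth microdilution per CLSI in Mueller-Hinton broth, using two-fold serial dilutions of test compound and reference drugs from 512 to 0.25. Bacterial broth cultures were grown 2-6 h to 0.5 McFarland turbidity, then diluted with sterile solution to the final inoculum. MIC is reported in µg/mL.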

[2] = system: Madin Darby canine kidney (MDCK) cells; details: dog
[3] = system: Cryptococcus neoformans (ATCC 9011); assay: Agar disk diffusion, inhibition zone; type: cell-based; details: 100 µg/8 mm disc, triplicate, mean ± SD
Punta Toro virus = assay: CPE reduction assay in Vero cells; type: cell-based; details: read-out: Antiviral EC50, Punta Toro virus
Para-influenza-3 virus = assay: CPE reduction assay in Vero cells; type: cell-based, Parainfluenza-3 virus; details: Vero, read-out: Antiviral EC50, Para-influenza-3 virus
[4] = system: Staphylococcus aureus (ATCC 29213); assay: MIC, broth microdilution; type: cell-based; details: ATCC29213, read-out: Minimum inhibitory concentration (MIC), SA
How it was run: (§2)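 Antibacterial MICs by CLSI broth microdilution in Mueller-Hinton broth. Test compounds and standard drugs are serially diluted two-fold from 512 to 0.25. The bacterial broth culture is grown 2-6 h to a 0.5 McFarland turbidity, then adjusted with sterile solution to the final inoculum.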

[5] = system: Lactobacillus casei (NCIM-2651); assay: Agar disk diffusion, inhibition zone; type: cell-based; details: 100 µg/8 mm disc, triplicate, mean ± SD
[6] = system: Influenza A/H1N1 A/Ned/378/05; assay: CPE reduction assay in MDCK cells; type: cell-based; details: Influenza A virus
Yellow Fever virus = assay: microbe, parasite or virus in culture; type: cell-based; details: Yellow fever virus, Vero, read-out: Antiviral EC50, Yellow Fever virus
Adeno virus-2 = assay: CPE reduction assay in HEL cells; type: cell-based; details: read-out: Antiviral EC50, Adeno virus-2
[7] = system: Escherichia coli (ATCC 8739); assay: MIC, broth microdilution; type: cell-based; details: ATCC8739, read-out: Minimum inhibitory concentration (MIC), EC
How it was run: as §1

[8] = system: Aspergillus fumigatus (NCIM 2081); assay: Agar disk diffusion, inhibition zone; type: cell-based; details: 100 µg/8 mm disc, triplicate, mean ± SD
[9] = system: Candida albicans (NCIM 2087); assay: MIC, broth microdilution; type: cell-based; details: NCIM2087, read-out: Minimum inhibitory concentration (MIC), CA
How it was run: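 CLSI broth microdilution in Sabouraud liquid medium, with test compound two-fold serially diluted from 512 to 0.25. Fungal broth culture grown 24 h at 35 °C to 0.5 McFarland turbidity, then adjusted with sterile solution to a final […] inoculum. MIC expressed in µg/mL.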

[10] = system: Cryptococcus neoformans (ATCC 9011); assay: MIC, broth microdilution; type: cell-based; details: ATCC9011, read-out: Minimum inhibitory concentration (MIC), CN
How it was run: (§3)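 Antifungal MICs by CLSI broth microdilution in Sabouraud liquid medium. Test compounds and standard drugs are serially diluted two-fold from 512 to 0.25. The fungal broth culture is grown 24 h at 35 °C to a 0.5 McFarland turbidity, then adjusted with sterile solution to the final inoculum.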

[11] = system: Escherichia coli (ATCC 8739); assay: Agar disk diffusion, inhibition zone; type: cell-based; details: 100 µg/8 mm disc, triplicate, mean ± SD
How it was run: (§4)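 Agar disk diffusion on Mueller-Hinton agar plates seeded with a standard bacterial suspension. Test compound stock in DMSO, diluted with distilled water; 8 mm sterile filter-paper discs soaked in the solution. Ampicillin was the reference. Plates incubated at 35 °C for 24 h, in triplicate. Read-out is the average inhibition-zone diameter (mm) around each disc.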

[12] = system: Klebsiella aerogenes (NCIM-2098); assay: Agar disk diffusion, inhibition zone; type: cell-based; details: 100 µg/8 mm disc, triplicate, mean ± SD
Coxsackie virus B4 = assay: CPE reduction assay in Vero cells; type: cell-based; details: Enterovirus B, read-out: Antiviral EC50, Coxsackie virus B4
Vero cells = details: Vero cell cultures; microscopically detectable alteration of normal cell morphology
[13] = system: Candida albicans (NCIM 2087); assay: Agar disk diffusion, inhibition zone; type: cell-based; details: 100 µg/8 mm disc, triplicate, mean ± SD
[14] = system: Aspergillus fumigatus (NCIM 2081); assay: MIC, broth microdilution; type: cell-based; details: NCIM2081, read-out: Minimum inhibitory concentration (MIC), AF
How it was run: as §3

Influenza B B/Ned/537/05 = assay: CPE reduction assay in MDCK cells; type: cell-based; details: Influenza B virus, read-out: Antiviral EC50, Influenza B B/Ned/537/05, MTS
Vaccinia virus = assay: microbe, parasite or virus in culture; type: cell-based; details: Orthopoxvirus vaccinia, HEL, read-out: Antiviral EC50, Vaccinia virus
Human Coronavirus (229E) = assay: CPE reduction assay in HEL cells; type: cell-based; details: read-out: Antiviral EC50, Human Coronavirus (229E)
Sindbis virus = assay: CPE reduction assay in Vero cells; type: cell-based; details: read-out: Antiviral EC50, Sindbis virus
[15] = system: Streptococcus pneumonia (ATCC 49619); assay: Agar disk diffusion, inhibition zone; type: cell-based; details: 100 µg/8 mm disc, triplicate, mean ± SD
[16] = system: Aspergillus niger (NCIM 2191); assay: Agar disk diffusion, inhibition zone; type: cell-based; details: 100 µg/8 mm disc, triplicate, mean ± SD
How it was run: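 For the fungal strain, discs soaked in test compound solution (DMSO stock diluted with distilled water) sat on seeded Mueller-Hinton agar. Clotrimazole was the reference. Incubation ran 48 h at 35 °C, in triplicate. Zone of growth inhibition recorded in mm as the mean diameter around each disc.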

[17] = system: Pseudomonas aeruginosa (MCCB 0035); assay: Agar disk diffusion, inhibition zone; type: cell-based; details: 100 µg/8 mm disc, triplicate, mean ± SD
[18] = system: Bacillus cereus (NCIM-2458); assay: MIC, broth microdilution; type: cell-based; details: NCIM2458, read-out: Minimum inhibitory concentration (MIC), BC
How it was run: as §1

[19] = system: Staphylococcus aureus (ATCC 29213); assay: Agar disk diffusion, inhibition zone; type: cell-based; details: 100 µg/8 mm disc, triplicate, mean ± SD
How it was run: as §4

[20] = system: Aspergillus niger (NCIM 2191); assay: MIC, broth microdilution; type: cell-based; details: NCIM2191, read-out: Minimum inhibitory concentration (MIC), AN
How it was run: as §3

[21] = system: Salmonella typhimurium (NCIM-2501); assay: Agar disk diffusion, inhibition zone; type: cell-based; details: 100 µg/8 mm disc, triplicate, mean ± SD
[22] = system: Bacillus cereus (NCIM-2458); assay: Agar disk diffusion, inhibition zone; type: cell-based; details: 100 µg/8 mm disc, triplicate, mean ± SD
Reovirus-1 = assay: CPE reduction assay in Vero cells; type: cell-based; details: read-out: Antiviral EC50, Reovirus-1
[23] = system: Influenza A/H3N2 A/HK/7/87; assay: CPE reduction assay in MDCK cells; type: cell-based; details: Influenza A virus
[24] = system: Human embryonic lung (HEL) cells; details: HEL cell cultures; microscopically detectable alteration of normal cell morphology
MT4 cells = details: MT4 cell cultures; colorimetric MTT cell viability assay
[25] = system: Klebsiella aerogenes (NCIM-2098); assay: MIC, broth microdilution; type: cell-based; details: NCIM2098, read-out: Minimum inhibitory concentration (MIC), KA
How it was run: as §2

[26] = read-out: Antiviral EC50, Influenza A/H1N1 A/Ned/378/05, MTS
[27] = read-out: Antiviral EC50, Influenza A/H1N1 A/Ned/378/05, visual CPE score
[28] = read-out: Antiviral EC50, Influenza A/H3N2 A/HK/7/87, MTS
[29] = read-out: Antiviral EC50, Influenza A/H3N2 A/HK/7/87, visual CPE score

SMILES	MIC [1]	Cytotoxicity, Minimum cytotoxic conc. [2]	Diameter of growth inhibition zone, CN [3]	EC50 (Punta Toro virus)	EC50 (Para-influenza-3 virus)	MIC [4]	Diameter of growth inhibition zone, LC [5]	EC50 [6, 26]	EC50 [6, 27]	EC50 (Yellow Fever virus)	EC50 (Adeno virus-2)	MIC [7]	Diameter of growth inhibition zone, AF [8]	MIC [9]	MIC [10]	Diameter of growth inhibition zone, EC [11]	Diameter of growth inhibition zone, KA [12]	EC50 (Coxsackie virus B4)	Minimum cytotoxic conc. (Vero cells)	Diameter of growth inhibition zone, CA [13]	other results
Cc1ccc(S(=O)(=O)N2C(=O)CSC2c2ccccc2)cc1 (stereo not drawn) [5a, 3-[(4-Methylphenyl)sulfonyl]-2-phenyl-1,3-thiazolidin-4-one]	128 µg/mL (≈ 384 µM)	>100 µM	8.2 ± 0.5 mm	> 100 µM	> 100 µM	64 µg/mL (≈ 192 µM)	10 ± 0.4 mm	> 100 µM	> 100 µM	> 100 µM	> 100 µM	64 µg/mL (≈ 192 µM)	10.2 ± 1.2 mm	64 µg/mL (≈ 192 µM)	128 µg/mL (≈ 384 µM)	13.2 ± 1.1 mm	07 ± 1.74 mm	> 100 µM	>100 µM	10.8 ± 2.3 mm	MIC [14]: 64 µg/mL (≈ 192 µM); EC50 (Influenza B B/Ned/537/05): > 100 µM; EC50 (Vaccinia virus): > 100 µM; EC50 (Human Coronavirus (229E)): > 100 µM; EC50 (Sindbis virus): > 100 µM; Diameter of growth inhibition zone, SP [15]: 08 ± 0.8 mm; Diameter of growth inhibition zone, AN [16]: 10.1 ± 1.1 mm; Diameter of growth inhibition zone, PA [17]: 12.5 ± 0.6 mm; MIC [18]: 128 µg/mL (≈ 384 µM); Diameter of growth inhibition zone, SA [19]: 13.8 ± 0.9 mm; MIC [20]: 32 µg/mL (≈ 96 µM); Diameter of growth inhibition zone, ST [21]: 07 ± 1.5 mm; Diameter of growth inhibition zone, BC [22]: 08 ± 0.4 mm; EC50 (Reovirus-1): > 100 µM; EC50 [23, 28]: > 100 µM; EC50 [23, 29]: > 100 µM; Minimum cytotoxic conc. [24]: >100 µM; Minimum cytotoxic conc. (MT4 cells): >125 µM; MIC [25]: > 256 µg/mL
Cc1ccc(S(=O)(=O)N2C(=O)CSC2c2cccc(Br)c2)cc1 (stereo not drawn) [5c, 2-(3-Bromophenyl)-3-[(4-methylphenyl)sulfonyl]-1,3-thiazolidin-4-one]	16 µg/mL (≈ 38.8 µM)	>100 µM	7.5 ± 0.5 mm	> 100 µM	> 100 µM	32 µg/mL (≈ 77.6 µM)	14 ± 0.43 mm	> 100 µM	> 100 µM	> 100 µM	> 100 µM	16 µg/mL (≈ 38.8 µM)	11 ± 1.5 mm	32 µg/mL (≈ 77.6 µM)	64 µg/mL (≈ 155 µM)	19 ± 0.53 mm	14 ± 0.6 mm	> 100 µM	>100 µM	12.1 ± 0.9 mm	MIC [14]: 32 µg/mL (≈ 77.6 µM); EC50 (Influenza B B/Ned/537/05): > 100 µM; EC50 (Vaccinia virus): > 100 µM; EC50 (Human Coronavirus (229E)): > 100 µM; EC50 (Sindbis virus): > 100 µM; Diameter of growth inhibition zone, SP [15]: 10 ± 0.9 mm; Diameter of growth inhibition zone, AN [16]: 12 ± 0.6 mm; Diameter of growth inhibition zone, PA [17]: 16 ± 1.5 mm; MIC [18]: 32 µg/mL (≈ 77.6 µM); Diameter of growth inhibition zone, SA [19]: 17 ± 1.2 mm; MIC [20]: 32 µg/mL (≈ 77.6 µM); Diameter of growth inhibition zone, ST [21]: 12 ± 0.32 mm; Diameter of growth inhibition zone, BC [22]: 12 ± 0.32 mm; EC50 (Reovirus-1): > 100 µM; EC50 [23, 28]: > 100 µM; EC50 [23, 29]: > 100 µM; Minimum cytotoxic conc. [24]: >100 µM; Minimum cytotoxic conc. (MT4 cells): >125 µM; MIC [25]: 16 µg/mL (≈ 38.8 µM)
